# Source: paper PMC4203399 (Journal of Medicinal Chemistry, 2014)
# “Also recorded” adds a separate entry of the source.
# Experiments:
# Huh-5-2 cells = assay: microscopic examination of cell morphology in the replicon assay; type: cell-based; details: 72 h of compound treatment
# Huh-9-13 cells = assay: vital stains; type: cell-based
# Outline: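 Huh-9-13 replicon cells seeded at 25.000 cells/dish in complete DMEM without G418. Next day, treated with test compound (90 μM), an NS3 protease inhibitor (15 μM) or DMSO for 3 days at 37 °C, 5% CO2. Stained 30 min with Nile Red (2 μg/mL), monodansylcadaverine (50 μM) or LipidTOX Red (1/1000), then imaged live by confocal microscopy.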
# [1] = system: genotype 1b HCV subgenomic replicon in Huh-5-2 cells; type: cell-based, hepatitis C virus
# recombinant NS5BCΔ21 1b = recombinant NS5BCΔ21 1b (Hepatitis C virus genotype 1b, UniProt O92972); assay: NS5B primer dependent elongation; type: biochemical
# [2] = target: recombinant NS5BCΔ21 mutant M423T (Hepatitis C virus genotype 1b, UniProt O92972, M2842T); assay: NS5B mutant counterscreen assay, M423T; type: biochemical; details: M423T relative to NS5B WT (IC50 = 4.3 μM)
# [3] = thermodynamic and kinetic water solubility; type: physicochemical
# Outline: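 Test compound solutions shaken in a shaker bath for 48 h at room temperature, then filtered. Dissolved compound quantified by LC–UV–MS against calibration curves made from standard solutions in methanol. Determinations in triplicate.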
Compound,effect on cell morphology (microscopic analysis) (Huh-5-2 cells),induction of phospholipidosis/steatosis (different stainings) (Huh-9-13 cells),SI (ratio of CC50 to EC50) [1],assessment of anti-HCV activity in the replicon assay (in words) [1],fold more active than o-chlorine derivative 2c (NS5B) (recombinant NS5BCΔ21 1b),fold change [2],solubility kinetic at 48 h ([3]; kinetic from dmso stock) [µM],solubility thermodynamic at 48 h ([3]; thermodynamic from solid) [µM],induction of multilamellar bodies (monodansylcadaverine stain) (Huh-9-13 cells; 90 μM),neutral lipids content (Nile Red and LipidTOX red stain) (Huh-9-13 cells; 90 μM),fold higher NS5B inhibitory activity than parent compound 1 (recombinant NS5BCΔ21 1b)
"CN1c2c(C(=O)Nc3ccc(NS(C)(=O)=O)cc3)nn(-c3ccc(Cl)cc3)c2-c2ccccc2S1(=O)=O [2b, 1-(4-Chlorophenyl)-4-methyl-N-{4-[(methylsulfonyl)amino]phenyl}-1,4-dihydropyrazolo[4,3-c][1,2]benzothiazine-3-carboxamide 5,5-Dioxide]",did not show any significant cell morphological alterations; also recorded: did not display any significant effects on cell morphology; also recorded: did not exhibit any cell morphological alterations; also recorded: did not show any significant alteration in cell morphology; also recorded: did not display any antimetabolic and cell morphology alteration effects,induced pospholipidosis/steatosis,> 28,selective anti-HCV activity without any antimetabolic effect,~2 fold,,,,,,
"CN1c2c(C(=O)Nc3ccc(NS(C)(=O)=O)cc3)nn(-c3cccc(Cl)c3)c2-c2ccccc2S1(=O)=O [2a, 1-(3-Chlorophenyl)-4-methyl-N-{4-[(methylsulfonyl)amino]phenyl}-1,4-dihydropyrazolo[4,3-c][1,2]benzothiazine-3-carboxamide 5,5-Dioxide]",,,,selective anti-HCV activity without any antimetabolic effect,about 4 fold,~2,0.275,0.00398,did not induce multilamellar bodies,significantly altered the neutral lipids content,about 5 fold
